ROMK primary = modulators of human ROMK potassium channel; Tet-inducible ROMK, thallium flux fluorescence; actives lie on both sides; B-score at 10 µM; hit rate 2% among 130,000;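 active = signal ratio slope over the read window, or its plate-corrected B-score, at least 3 SD from the plate mean, either direction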;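 also: B-score of the F/F0 ratio slope over 7 to 12 s after thallium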
Target sequence (P48048 whole entry, looked up): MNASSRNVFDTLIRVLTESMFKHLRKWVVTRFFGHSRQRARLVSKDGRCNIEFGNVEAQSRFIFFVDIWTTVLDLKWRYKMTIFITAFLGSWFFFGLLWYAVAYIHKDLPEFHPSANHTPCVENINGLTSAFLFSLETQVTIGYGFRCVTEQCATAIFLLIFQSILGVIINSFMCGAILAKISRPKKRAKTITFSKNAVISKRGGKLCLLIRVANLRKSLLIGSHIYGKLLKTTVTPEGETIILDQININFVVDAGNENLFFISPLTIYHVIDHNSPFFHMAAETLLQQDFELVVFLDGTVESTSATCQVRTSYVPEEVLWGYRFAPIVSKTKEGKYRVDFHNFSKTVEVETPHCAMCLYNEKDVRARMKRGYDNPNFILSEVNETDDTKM
Pf gamet viab = inhibitors of late stage P. falciparum gametocyte viability. inhibition, % at 10.9 µM. P. falciparum stage V gametocytes, ATP luminescence, 24 h. hit rate 0.065% among 150,000;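 active = inhibition above the mean plus 3 SD of compounds within the control limits, set per campaign, cut at about 38% in these data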
Biofilm kill mix = mixtures killing C. albicans biofilm. inhibition, % at 7.6 µM. AID 1242. C. albicans biofilm persisters + clotrimazole, fluorescence viability; primary screen in compound mixtures of four per well. hit rate 0.02% among 120,000;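 active = inhibition above 30.3% in the primary screen of four-compound pools, then above 30% when the compound was retested; inconclusive = passed the primary limit but could not be retested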;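 also: compounds exposed to preformed 24 h biofilms for 48 h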
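Probe or stimulus – Clotrimazole 50 µg/mL co-treatment · System – C. albicans biofilms · Schedule – 24 h biofilm formation, then 48 h compound exposure, 37 °C · Evaluation – percent inhibition of biofilm viability · Technique – 2-h Alamar Blue fluorescence, 535/590 nm excitation/emission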
ROMK hit retest = retested hit modulating human ROMK potassium channel | hit rate 54% among 3,000 | AID 1917 | shares compounds with ROMK primary | normalized thallium flux (F/F0 slope) at 10 µM | ROMK thallium flux, fluorescence ratio; hits give low values;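 active = Flux at 10 µM at least 3 SD below or above vehicle control mean in one or both replicates; inconclusive = no clear call, values can overlap the other calls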
Each line names hits and unclear results; the compound was inactive in the other large screens (follow-up assays come after a bar, where shown). This excerpt belongs to a sample that is enriched for hits.

CC1CN(CC(=O)Nc2nc(-c3ccc(Cl)cc3)cs2)CC(C)O1 (centres undefined)	none (no result: ROMK primary, Biofilm kill mix)
Nc1nonc1-c1nc2ccccc2n1CC(=O)Nc1ccccc1	none (no result: ROMK primary)
O=C(Nc1ccccc1)Nc1ccc(Cl)c([N+](=O)[O-])c1	none
CC(=O)Nc1ccc(S(=O)(=O)Nc2cccc(-c3cn4cccnc4n3)c2)cc1	none
Cc1ccc(S(=O)(=O)CC(=O)c2ccc([N+](=O)[O-])cc2)cc1	none (no result: ROMK primary) | ROMK hit retest inactive
CCOC(=O)C1(Cc2ccccc2)CCN(Cc2cn[nH]c2-c2ccccc2)CC1	ROMK primary -2.5 | ROMK hit retest 0.056
Cc1ccc(C#CC[N+]2(CC#Cc3ccc(C)cc3)CCCCC2)cc1	ROMK primary -5.1 | ROMK hit retest 0.056
COc1cc2c(cc1OC)CN(c1nc(-c3cccnc3)nc3ccccc13)CC2	none | ROMK hit retest inactive
COc1ccc(Br)cc1S(=O)(=O)NCCCN1CCOCC1	none
COCC1CCCCN1Cc1cn(-c2ccccc2)nc1-c1ccc2c(c1)OCO2 (centres undefined)	ROMK primary -3.4 | ROMK hit retest 0.065
O=S(=O)(CC(CN1CCCCC1)N1CCCCC1)c1ccc2ccccc2c1 (centres undefined)	ROMK primary -5.8 | ROMK hit retest 0.059
CC1CCC(NC(=O)c2ccc(NC(=O)c3ccc(=O)[nH]c3)cc2)CC1 (centres undefined)	none (no result: Pf gamet viab)
O=C(CS(=O)Cc1ccccc1Cl)Nc1ccccc1Cl (centres undefined)	none
CCCCNC(=O)CN1C(=O)c2cccc(N)c2C1=O	none | ROMK hit retest 0.055
Cc1ccc(C)c2[nH]c(=O)c(CN(CCCN(C)C)C(=O)NCc3ccccc3)cc12	none (no result: ROMK primary, Pf gamet viab)
O=C(C[n+]1cccc2ccccc21)c1ccccc1	none
N#C/C(=C/c1ccccc1[N+](=O)[O-])C(=O)NCc1ccco1	ROMK primary -2.4 | ROMK hit retest 0.045
c1ccc(CSc2nccc(-c3ccco3)n2)cc1	none (no result: ROMK primary, Biofilm kill mix)
Cn1c2ccccc2c(=O)c2c(=O)n(Cc3ccco3)c(-c3ccc(C(C)(C)C)cc3)nc21	none (no result: Pf gamet viab)
CN(C)/C=C(\C#N)c1nc2ccccc2[nH]1	none (no result: Pf gamet viab, Biofilm kill mix)
OCC[C@H]1C[C@@H](O)[C@H](O)[C@]2(CCCCO2)O1	none (no result: ROMK primary)
CCOc1cc(Br)c(/C=C2/C(=O)N(C)C(=S)N2CC(=O)OC)cc1OC	ROMK primary -2.6 (no result: Pf gamet viab) | ROMK hit retest inactive
CCOC(=O)c1ccccc1NC(=O)Cn1c(-c2nonc2N)nc2ccccc21	ROMK primary 4.4 (no result: Biofilm kill mix) | ROMK hit retest inactive
O=C(CCn1cnc2ccccc21)N=Nc1c(O)[nH]c2ccccc12	none
Cc1ccc(N=Nc2c(C)[nH][nH]c2=O)c(C)c1	ROMK primary 1.3 (no result: Biofilm kill mix) | ROMK hit retest inactive
CC1CCCCC1NC(=O)CN1C(=O)c2cccc(N)c2C1=O (centres undefined)	ROMK primary -3.7 | ROMK hit retest 0.056
COc1cccc(/C=C(/C#N)c2ccc(F)cc2)c1OCc1cccc(C(=O)O)c1	none (no result: Pf gamet viab)
c1ccc(C2=NN(c3ccccc3)CC2)cc1	none (no result: ROMK primary)
O=C(CN1CCCC1)Nc1ccc(Br)cc1[N+](=O)[O-]	none (no result: ROMK primary, Biofilm kill mix)
COc1ccc(/C=C/C(=O)Nc2ccccc2C)cc1S(=O)(=O)N1CCOCC1	none (no result: ROMK primary)
OC(CNC1CCCC1)COCCOc1ccc(Br)cc1 (centres undefined)	none (no result: ROMK primary)
COC(=O)C(Cc1ccc(O)cc1)NC(=O)NC12CC3CC(CC(C3)C1)C2 (centres undefined)	none (no result: ROMK primary, Biofilm kill mix)
ClC(Cl)(c1nnnn1-c1ccccc1)c1nnnn1-c1ccccc1	ROMK primary -2.8 (no result: Pf gamet viab) | ROMK hit retest 0.06
CCCCNC1c2ccccc2C(=O)N1Cc1ccccc1 (centres undefined)	none (no result: ROMK primary, Biofilm kill mix)
O=C(Nc1ccccc1)Nc1ccc(F)c([N+](=O)[O-])c1	none (no result: ROMK primary, Pf gamet viab) | ROMK hit retest inconclusive
CC(=O)c1ccc(Nc2cc(C)nc3c(C)cccc23)cc1	ROMK primary 4.2 | ROMK hit retest inactive
COc1ccc(S(=O)(=O)NC2CC(C)(C)NC(C)(C)C2)c(C)c1C	none (no result: Pf gamet viab, Biofilm kill mix)
CN(C(=O)c1cccc(NC(=O)c2ccco2)c1)c1ccccc1	none (no result: ROMK primary, Biofilm kill mix)
CCOC(=O)C1=C(N)OC2=C(C(=O)CC(C)(C)C2)C1c1ccoc1 (centres undefined)	none (no result: Pf gamet viab, Biofilm kill mix)
COc1ccc(CN=Cc2c(O)[nH]c3ccccc23)cc1	none (no result: Pf gamet viab)
OC[C@@H]1CCCN1Cc1cn(-c2ccccc2)nc1-c1ccc2c(c1)OCO2	none
CC(=O)Nc1ccc(S(=O)(=O)NCCC(=O)NCCc2ccc(F)cc2)cc1	none (no result: ROMK primary, Biofilm kill mix) | ROMK hit retest inactive
O=C(CN1CCNCC1)NCCSc1ccc(Cl)cc1	ROMK primary -2 (no result: Pf gamet viab) | ROMK hit retest 0.068
COc1ccc(CC(=O)Nc2nc(-c3cccnc3)cs2)cc1	none (no result: ROMK primary)
CC(C)Nc1nnc(SC(C)C(=O)NCc2ccc3c(c2)OCO3)s1 (centres undefined)	ROMK primary 1.7 | ROMK hit retest inactive
COc1ccc(-c2ncncc2-c2csc(C)n2)c(O)c1OC	none (no result: Pf gamet viab, Biofilm kill mix)
CCOc1ccc(N2CC(C(=O)Nc3cccc(S(=O)(=O)NC4=NCCC4)c3)CC2=O)cc1 (centres undefined)	none (no result: ROMK primary)
CC(C)N1CCC(N2CCN(Cc3ccc(-c4ccccc4Cl)o3)CC2CCO)CC1 (centres undefined)	none (no result: ROMK primary)
O=C(COc1ccccc1CNCc1ccccc1)Nc1ccccc1	ROMK primary -2.4 (no result: Pf gamet viab, Biofilm kill mix) | ROMK hit retest 0.056
CC1CCCC(C)N1C(=O)CNCc1ccc2c(c1)OCO2 (centres undefined)	none (no result: ROMK primary, Biofilm kill mix)
O=C(NCc1n[nH]c(=S)n1-c1ccc(F)cc1)c1ccc(S(=O)(=O)N2CCCC2)cc1	ROMK primary 1.3 (no result: Pf gamet viab, Biofilm kill mix) | ROMK hit retest inactive
COCCCNC(=O)CN1C(=O)c2ccccc2C1=O	none (no result: Pf gamet viab, Biofilm kill mix)
O=C1N=C2SCCN2/C1=C\c1ccc(Cl)cc1	ROMK primary -7.6 (no result: Pf gamet viab, Biofilm kill mix) | ROMK hit retest 0.047
CCOC(=O)CSc1ncnc2c1nnn2-c1ccc(F)cc1	none (no result: Pf gamet viab, Biofilm kill mix)
Fc1ccc2[nH]c3c(N4CCN(c5ccccc5)CC4)ncnc3c2c1	none (no result: Pf gamet viab, Biofilm kill mix) | ROMK hit retest inactive
C#CCNC(=O)C(C)c1ncc(C(F)(F)F)cc1Cl (centres undefined)	none
O=C(O)CN1C(=O)C2(OCCO2)c2cc(Br)ccc21	none (no result: ROMK primary, Biofilm kill mix)
COc1ccc(/C=C(\C#N)c2nc3ccccc3[nH]2)cc1O	none (no result: ROMK primary, Biofilm kill mix)
Cc1ccc(C(C(=O)NC2CCCCC2)N(C(=O)Cc2c[nH]c3ccccc23)c2ccccc2C)o1 (centres undefined)	none
CC1(c2ccccc2)CC(C)(C)N(C(=O)C2CCCO2)c2ccccc21 (centres undefined)	ROMK primary -3.6 (no result: Biofilm kill mix) | ROMK hit retest 0.058
Cc1cccc(N=Cc2cc(Br)cc(Cl)c2O)c1	ROMK primary 4.1 | ROMK hit retest 0.12

Screening results deposited in PubChem by several laboratories.
